These results are taken from ChEMBL document CHEMBL1153511, “Synthesis and biological evaluation of sphingosine kinase substrates as sphingosine-1-phosphate receptor prodrugs” (2009).

Test [1] has as its target Sphingosine 1-phosphate receptor 1 (Homo sapiens) (UniProt P21453). Nature of the test: Ratio of agonistic EC50 for S1P to compound for human S1P1 receptor by [35S]GTPgammaS binding assay. Format: functional. The gist of the method:
(§1)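 The chemically phosphorylated compounds were tested as agonists at each individual S1P receptor. Agonist-stimulated binding of GTP[γ-35S] to membranes was measured. EC50 and Emax were normalized to those of S1P run in the same assay.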
(In general: Binding of GTPγS marks nucleotide exchange on a G protein.)

The target is the same in test [2]. Description: Ratio of agonistic Emax for S1P to compound for human S1P1 receptor by [35S]GTPgammaS binding assay. Format: functional. The essentials: as §1
In test [3] the target is Sphingosine 1-phosphate receptor 2 (Homo sapiens) (UniProt O95136). Description: Ratio of agonistic Emax for S1P to compound for human S1P2 receptor by [35S]GTPgammaS binding assay. Format: functional. The gist of the method:
as §1

Test [4] addresses Sphingosine 1-phosphate receptor 3 (Homo sapiens) (UniProt Q99500). Nature of the test: Ratio of agonistic EC50 for S1P to compound for human S1P3 receptor by [35S]GTPgammaS binding assay. Format: functional. The gist of the method: as §1
For test [5] the target is unchanged. Description: Ratio of agonistic Emax for S1P to compound for human S1P3 receptor by [35S]GTPgammaS binding assay. Format: functional. The essentials: as §1
Test [6] concerns the target Sphingosine 1-phosphate receptor 5 (Homo sapiens) (UniProt Q9H228). Nature of the test: Ratio of agonistic EC50 for S1P to compound for human S1P5 receptor by [35S]GTPgammaS binding assay. Format: functional. The essentials: as §1
Test [7] shares this target. Nature of the test: Ratio of agonistic Emax for S1P to compound for human S1P5 receptor by [35S]GTPgammaS binding assay. Format: functional. The essentials:
as §1

Test [8] concerns the target T1, Sphingosine kinase 2 (Homo sapiens) (UniProt Q9NRA0).
T1 sequence (whole entry): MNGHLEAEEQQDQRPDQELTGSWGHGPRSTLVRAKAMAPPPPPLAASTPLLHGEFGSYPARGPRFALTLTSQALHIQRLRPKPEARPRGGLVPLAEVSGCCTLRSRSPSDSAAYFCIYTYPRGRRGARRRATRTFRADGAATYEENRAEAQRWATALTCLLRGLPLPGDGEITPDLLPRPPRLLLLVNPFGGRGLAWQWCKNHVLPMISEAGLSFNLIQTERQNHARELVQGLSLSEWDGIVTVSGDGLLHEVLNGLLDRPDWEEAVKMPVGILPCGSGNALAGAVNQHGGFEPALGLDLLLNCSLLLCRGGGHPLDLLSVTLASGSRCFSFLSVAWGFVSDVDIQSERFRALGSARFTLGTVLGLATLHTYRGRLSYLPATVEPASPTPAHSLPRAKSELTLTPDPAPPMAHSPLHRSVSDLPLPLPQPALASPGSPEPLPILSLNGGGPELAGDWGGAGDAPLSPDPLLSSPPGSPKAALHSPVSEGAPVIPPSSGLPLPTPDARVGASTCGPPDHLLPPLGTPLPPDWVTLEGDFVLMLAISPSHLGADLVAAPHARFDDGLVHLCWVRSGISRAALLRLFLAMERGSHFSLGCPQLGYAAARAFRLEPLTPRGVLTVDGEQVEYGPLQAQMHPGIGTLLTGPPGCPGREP
Description: Activity at human SPHK2 at 15 uM.

The subject of test [9] is Mus musculus. Description: Induction of S1P1-mediated lymphopenia in mouse assessed as lymphocyte depletion at 10 mg/kg, ip after 20 hrs. Format: functional. The conditions noted are these: route intraperitoneal. The gist of the method: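 Mice received a single ip injection. Lymphocyte depletion from peripheral blood was assessed 20 h after dosing.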
Test [10] deals with T1, Sphingosine kinase 2 (Homo sapiens). Nature of the test: Activity at human SPHK2 at 100 uM.
For test [11], the target named is Sphingosine 1-phosphate receptor 2 (Homo sapiens) (UniProt O95136). Nature of the test: Ratio of agonistic EC50 for S1P to compound for human S1P2 receptor by [35S]GTPgammaS binding assay. Format: functional. The gist of the method: as §1
Chain of Sphingosine 1-phosphate receptor 2 (Homo sapiens) (O95136 whole entry): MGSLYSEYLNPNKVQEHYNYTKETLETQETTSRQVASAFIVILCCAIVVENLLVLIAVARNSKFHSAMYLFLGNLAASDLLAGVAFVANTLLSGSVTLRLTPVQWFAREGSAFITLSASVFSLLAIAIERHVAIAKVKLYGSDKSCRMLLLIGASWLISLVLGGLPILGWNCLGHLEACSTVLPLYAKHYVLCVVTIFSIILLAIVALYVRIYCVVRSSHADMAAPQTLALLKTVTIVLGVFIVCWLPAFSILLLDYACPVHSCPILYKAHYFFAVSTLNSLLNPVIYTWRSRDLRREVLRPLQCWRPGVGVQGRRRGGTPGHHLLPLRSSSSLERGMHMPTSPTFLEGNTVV
In test [12] the target is T2, Sphingosine 1-phosphate receptor 4 (Homo sapiens) (UniProt O95977).
T2 sequence (whole entry): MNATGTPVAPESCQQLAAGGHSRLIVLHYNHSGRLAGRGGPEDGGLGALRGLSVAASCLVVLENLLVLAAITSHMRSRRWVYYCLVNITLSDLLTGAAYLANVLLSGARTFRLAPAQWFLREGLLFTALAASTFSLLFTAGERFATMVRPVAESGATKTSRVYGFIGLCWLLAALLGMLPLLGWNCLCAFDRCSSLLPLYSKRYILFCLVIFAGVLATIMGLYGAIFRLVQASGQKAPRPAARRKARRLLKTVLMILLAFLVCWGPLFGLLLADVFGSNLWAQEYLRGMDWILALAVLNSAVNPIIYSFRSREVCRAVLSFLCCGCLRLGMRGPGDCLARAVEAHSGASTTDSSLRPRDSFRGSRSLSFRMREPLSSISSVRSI
Nature of the test: Ratio of agonistic EC50 for S1P to compound for human S1P4 receptor by [35S]GTPgammaS binding assay. Format: functional. The gist of the method: as §1

Test [13] deals with T2, Sphingosine 1-phosphate receptor 4 (Homo sapiens). Nature of the test: Ratio of agonistic Emax for S1P to compound for human S1P4 receptor by [35S]GTPgammaS binding assay. Format: functional. The gist of the method: as §1
Test [14] addresses Sphingosine kinase 1 (Homo sapiens) (UniProt Q9NYA1). Nature of the test: Activity at human SPHK1 at 100 uM.

Molecules are shown by their SMILES. Active and inactive are the calls of the source. The calls are words filed in the database; no cut-off is given here.

Chain of Sphingosine 1-phosphate receptor 3 (Homo sapiens) (Q99500 whole entry): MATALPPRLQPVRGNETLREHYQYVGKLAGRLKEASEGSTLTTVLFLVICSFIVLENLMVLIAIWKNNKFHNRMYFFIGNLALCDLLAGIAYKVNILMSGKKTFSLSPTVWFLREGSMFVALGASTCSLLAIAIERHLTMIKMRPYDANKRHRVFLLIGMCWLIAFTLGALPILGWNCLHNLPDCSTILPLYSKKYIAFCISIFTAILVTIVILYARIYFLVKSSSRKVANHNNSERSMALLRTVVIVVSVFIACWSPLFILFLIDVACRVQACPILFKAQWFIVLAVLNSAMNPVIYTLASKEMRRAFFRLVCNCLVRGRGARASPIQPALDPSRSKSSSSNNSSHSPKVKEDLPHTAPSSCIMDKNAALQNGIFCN
Chain of Sphingosine 1-phosphate receptor 1 (Homo sapiens) (P21453 whole entry): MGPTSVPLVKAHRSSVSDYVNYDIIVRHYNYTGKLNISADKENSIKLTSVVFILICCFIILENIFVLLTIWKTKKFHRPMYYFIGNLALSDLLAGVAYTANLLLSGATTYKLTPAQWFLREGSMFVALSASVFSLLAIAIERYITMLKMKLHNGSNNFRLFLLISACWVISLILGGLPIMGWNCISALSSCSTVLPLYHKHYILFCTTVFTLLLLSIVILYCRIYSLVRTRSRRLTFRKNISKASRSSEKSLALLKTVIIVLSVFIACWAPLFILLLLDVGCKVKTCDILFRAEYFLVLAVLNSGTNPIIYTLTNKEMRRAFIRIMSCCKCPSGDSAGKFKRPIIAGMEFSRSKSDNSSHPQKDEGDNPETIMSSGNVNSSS
Chain of Sphingosine 1-phosphate receptor 5 (Homo sapiens) (Q9H228 whole entry): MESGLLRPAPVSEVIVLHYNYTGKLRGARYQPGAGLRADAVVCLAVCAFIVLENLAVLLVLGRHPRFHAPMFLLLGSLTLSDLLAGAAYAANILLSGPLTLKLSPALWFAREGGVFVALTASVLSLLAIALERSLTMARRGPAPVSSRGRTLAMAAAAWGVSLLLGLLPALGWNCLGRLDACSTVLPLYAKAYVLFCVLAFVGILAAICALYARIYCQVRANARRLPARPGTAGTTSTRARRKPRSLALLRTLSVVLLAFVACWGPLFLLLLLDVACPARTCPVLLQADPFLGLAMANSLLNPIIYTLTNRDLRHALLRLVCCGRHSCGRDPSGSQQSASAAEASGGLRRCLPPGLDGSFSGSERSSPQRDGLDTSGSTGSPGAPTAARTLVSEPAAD
Chain of Sphingosine kinase 1 (Homo sapiens) (Q9NYA1 whole entry): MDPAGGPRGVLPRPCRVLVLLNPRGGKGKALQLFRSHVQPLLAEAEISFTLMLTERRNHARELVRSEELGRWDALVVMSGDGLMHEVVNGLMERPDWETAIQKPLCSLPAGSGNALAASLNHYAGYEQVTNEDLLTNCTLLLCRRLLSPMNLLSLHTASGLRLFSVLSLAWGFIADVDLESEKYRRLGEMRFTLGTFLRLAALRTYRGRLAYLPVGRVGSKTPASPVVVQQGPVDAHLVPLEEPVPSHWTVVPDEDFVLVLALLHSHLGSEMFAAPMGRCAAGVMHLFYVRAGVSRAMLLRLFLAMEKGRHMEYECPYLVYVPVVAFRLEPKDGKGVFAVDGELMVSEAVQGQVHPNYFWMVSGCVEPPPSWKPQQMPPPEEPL

For the compound `CCCCCCCCc1ccc(-c2coc(C(C)(N)COP(=O)(O)O)n2)cc1` (centres undefined), the Ratio EC50 in test [1] was determined as 4.28; in [4], 52.5; in [6], 24.1. For the same compound, the Ratio in [2] worked out at 0.8; in test [3], 0; in [5] it was 1; in [7], 0.6.

Regarding `CCCCCCCCc1ccc(-c2cnc([C@@](C)(N)CO)[nH]2)cc1`, the Activity was determined as 20% in test [8] and 75% in [9].

In the case of `CCCCCCCCc1ccc(-c2cnc([C@](C)(N)CO)[nH]2)cc1`, the outcome in test [10] was inactive. The Activity in test [9] is on record as 75%.

In the case of `CCCCCCCCc1ccc(-c2noc(C(C)(N)COP(=O)(O)O)n2)cc1` (racemic), the Ratio EC50 in test [1] was determined as 24.4; in test [4] it was 23; in [12], 0.52; in [6] it was 4.35. In addition, the Ratio amounted to 0.89 in test [2]; 0 in test [3]; 0.51 in test [5]; 0.81 in [13]; 0.73 in test [7]. Besides, the “Ratio EC50” value in test [11] was “inactive”.

Turning to `CCCCCCCCc1ccc(-c2nc(C(C)(N)CO)no2)cc1` (centres undefined), the result in [14] was Active.

Regarding `CCCCCCCCc1ccc(-c2cnc([C@@](C)(N)COP(=O)(O)O)[nH]2)cc1.O=C(O)C(F)(F)F.O=C(O)C(F)(F)F`, the Activity in test [9] turned out to be 75%. The Ratio EC50 in [1] was 1.09; in test [4] it was 50.8; in test [12] it was 0.59; in test [6], 3.62. The Ratio in [2] is 0.87; in test [3], 0; in test [5] it was 0.65; in test [13], 0.93; in test [7] it was 0.83. In addition, in test [11], the “Ratio EC50” value was “inactive”.

In the case of `CCCCCCCCc1ccc(-c2nc(C(C)(N)COP(=O)(O)O)no2)cc1` (centres undefined), the Ratio EC50 in [1] was found to be 2.5; in [6] it was 21.6. The figures for the Ratio in test [2], in [3] and in test [7] were 1, 0 and 1, respectively.

For the compound `CCCCCCCCc1ccc(-c2cnc([C@](C)(N)COP(=O)(O)O)[nH]2)cc1.O=C(O)C(F)(F)F.O=C(O)C(F)(F)F`, the Activity in test [9] came out at 75%. Moreover, the Ratio EC50 came to 8.09 in test [1], 1000 in test [4], 4.13 in test [12] and 16.1 in test [6]. The Ratio in test [2] worked out at 0.92; in test [3], 0; in [5], 0.61; in test [13], 1.19; in test [7], 0.83. For the same compound, in [11], the “Ratio EC50” value was “inactive”.
